Results taken from ChEMBL document CHEMBL5705892, “MK-2206, an allosteric Akt inhibitor, enhances antitumor efficacy by standard chemotherapeutic agents or molecular targeted drugs in vitro and in vivo” (Mol Cancer Ther, 2010).
The source made the active and inactive calls. No cut-off for these calls is given here.

Legend:
NCI-N87 [1] = assay: Synergistic antiproliferative activity against lapatinib pretreated human NCI-N87 cells assessed as combination index at ED50 measured after 72 hrs by celltiter-glo assay; type: functional
BT-474 [2] = assay: Synergistic antiproliferative activity against human BT-474 cells assessed as combination index at ED75 preincubated for 24 hrs followed by compound washout and subsequent docetaxel addition and measured after 72 hrs by celltiter-glo assay; type: functional
Method in brief: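 Sequential schedule. Cells were seeded at 2 to 3 × 10³ per well in RPMI 1640 with 10% FBS and dosed 24 h after plating. They were exposed to the Akt inhibitor for 24 h, washed free of it, then given docetaxel for a further 72 h. Fixed concentration ratios spanned each agent's IC₅₀. ATP was read by CellTiter-Glo, and Chou–Talalay CI was calculated at ED50, ED75 and ED90.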

A2780 [3] = assay: Synergistic antiproliferative activity against human A2780 cells assessed as combination index at ED75 measured after 72 hrs in presence of doxorubicin by celltiter-glo assay; type: functional
Method in brief: (§1)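 Cells were seeded at 2–3 × 10³ per well in RPMI 1640 with 10% FBS. At 24 h, MK-2206 and the partner drug were added simultaneously at constant concentration ratios spanning each agent's IC₅₀, for 72 h. Growth was read as cellular ATP by CellTiter-Glo. CI was taken from median-effect plots of each agent alone and in combination (Chou–Talalay), at ED₅₀, ED₇₅ and ED₉₀.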

NCI-H460 = assay: Synergistic antiproliferative activity against human NCI-H460 cells assessed as combination index at ED50 measured after 72 hrs in presence of carboplatin by celltiter-glo assay; type: functional
HCC70 [4] = assay: Synergistic antiproliferative activity against human HCC70 cells assessed as combination index at ED50 measured after 72 hrs in presence of docetaxel by celltiter-glo assay; type: functional
Method in brief: (§2)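 Cells grown in RPMI 1640 with 10% heat-inactivated FBS at 37°C, 5% CO₂. Seeded at 2 to 3 × 10³ per well; drugs added 24 h later. […] Viability read as cellular ATP by CellTiter-Glo. CI calculated by Chou–Talalay from median-effect plots at ED50, ED75 and ED90.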

[5] = biological target: RAC-alpha serine/threonine-protein kinase (Homo sapiens) (UniProt P31749); assay: Inhibition of AKT in human HCC827 cells assessed as reduction in AKT phosphorylation at S473 residue at 5 umol/L measured after 5 hrs by Western blot analysis; type: cell-based; settings: dose 5.0 µmol/L
RAC-alpha serine/threonine-protein kinase (Homo sapiens), sequence (P31749 whole entry): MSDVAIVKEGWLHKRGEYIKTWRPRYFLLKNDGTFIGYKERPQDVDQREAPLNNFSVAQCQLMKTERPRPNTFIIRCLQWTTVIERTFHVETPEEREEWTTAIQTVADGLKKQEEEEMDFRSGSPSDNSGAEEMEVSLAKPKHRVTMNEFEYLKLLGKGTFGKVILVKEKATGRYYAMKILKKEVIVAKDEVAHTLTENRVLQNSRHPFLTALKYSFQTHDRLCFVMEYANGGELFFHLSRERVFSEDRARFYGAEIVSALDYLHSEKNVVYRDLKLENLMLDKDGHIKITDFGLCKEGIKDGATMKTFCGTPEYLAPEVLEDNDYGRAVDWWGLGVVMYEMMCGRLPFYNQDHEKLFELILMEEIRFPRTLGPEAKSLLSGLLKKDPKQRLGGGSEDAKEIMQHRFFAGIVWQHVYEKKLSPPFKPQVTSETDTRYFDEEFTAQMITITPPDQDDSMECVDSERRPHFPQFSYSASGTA

NCI-H1299 [6] = assay: Synergistic antiproliferative activity against human NCI-H1299 cells assessed as combination index at ED90 measured after 72 hrs in presence of erlotinib by celltiter-glo assay; type: functional
NCI-H1299 [7] = assay: Synergistic antiproliferative activity against human NCI-H1299 cells assessed as combination index at ED50 measured after 72 hrs in presence of erlotinib by celltiter-glo assay; type: functional
MDA-MB-231 = assay: Synergistic antiproliferative activity against human MDA-MB-231 cells assessed as combination index at ED50 measured after 72 hrs in presence of docetaxel by celltiter-glo assay; type: functional; method in brief: as §2
[8] = biological target: RAC-alpha serine/threonine-protein kinase (Homo sapiens) (UniProt P31749); assay: Inhibition of AKT in human HCC827 cells assessed as reduction in PRAS40 phosphorylation at T246 residue at 5 umol/L measured after 5 hrs by Western blot analysis; type: cell-based; settings: dose 5.0 µmol/L
SK-BR-3 [9] = assay: Synergistic antiproliferative activity against human SK-BR-3 cells assessed as combination index at ED50 measured after 72 hrs in presence of lapatinib by celltiter-glo assay; type: functional
ZR-75-1 = assay: Synergistic antiproliferative activity against human ZR-75-1 cells assessed as combination index at ED75 measured after 72 hrs in presence of docetaxel by celltiter-glo assay; type: functional
A2780 [10] = assay: Induction of apoptosis in carboplatin pretreated human A2780 cells assessed as increase in caspase-3/7 activity measured after 24 hrs by caspase-glo 3/7 assay; type: functional, cell-based; settings: dose 0.0625-1 µM
BT-474 [11] = assay: Synergistic antiproliferative activity against human BT-474 cells assessed as combination index at ED90 measured after 72 hrs in presence of docetaxel by celltiter-glo assay; type: functional; method in brief: as §2
A2780 [12] = assay: Cell cycle arrest in human A2780 cells assessed as increase in accumulation of cells at sub-G1 phase measured after 72 hrs in presence of doxorubicin by propidium iodide staining based flow cytometry; type: functional
[13] = biological target: RAC-alpha serine/threonine-protein kinase (Homo sapiens) (UniProt P31749); assay: Inhibition of AKT in human A-431 cells assessed as reduction in GSK3alpha/beta phosphorylation at S21/S9 residues at 5 umol/L measured after 5 hrs in presence of erlotinib by Western blot analysis; type: cell-based; settings: dose 5.0 µmol/L
Method in brief: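 Cells were lysed in Tris-HCl pH 7.5, 150 mM NaCl, 1% Triton X-100 with protease and phosphatase inhibitors. Lysates were run on SDS-PAGE, transferred to nitrocellulose and probed with phospho-specific antibodies.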

NCI-N87 [14] = assay: Synergistic antiproliferative activity against lapatinib pretreated human NCI-N87 cells assessed as combination index at ED75 measured after 72 hrs by celltiter-glo assay; type: functional
MCF7 = assay: Synergistic antiproliferative activity against human MCF7 cells assessed as combination index at ED90 measured after 72 hrs in presence of docetaxel by celltiter-glo assay; type: functional; method in brief: as §2
[15] = Toxicity in human NCI-H460 cells xenografted CD1 nude mouse assessed as body weight loss at 120 mg/kg, po administered 3 times per week for 2 weeks measured on day 14 to 16 in presence of gemcitabine; type: organism-based; settings: in vivo, 336 h, time 14-16 day
Method in brief: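 NCI-H460 cells in 50% Matrigel/PBS injected s.c. into flank of CD1-nude mice; randomized at mean tumour 0.2 cm³ (n = 5). MK-2206 in 30% Captisol, 120 mg/kg p.o. days 0, 2, 4, 7, 9, 11. Carboplatin 50 mg/kg i.v. in saline days 0 and 7 (from day 12 after implant), or gemcitabine 100 mg/kg i.v. in saline days 0 and 7 (from day 8). Body weight monitored.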

[16] = Toxicity in human PC-3 cells xenografted CD1 nude mouse assessed as body weight loss at 120 mg/kg, po administered 3 times per week for 2 weeks measured during compound dosing relative to control; type: organism-based; settings: in vivo, 336 h
Method in brief: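 Male CD1-nude mice with s.c. PC-3 tumours (50% Matrigel/50% PBS, left flank), randomized at mean 0.2 cm³, n=5/group, treated from 25 d post-implant. Body weight monitored versus vehicle-only controls.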

HCC70 [17] = assay: Synergistic antiproliferative activity against human HCC70 cells assessed as combination index at ED90 measured after 96 hrs in presence of lapatinib by celltiter-glo assay; type: functional
SK-BR-3 [18] = assay: Synergistic antiproliferative activity against human SK-BR-3 cells assessed as combination index at ED90 measured after 72 hrs in presence of docetaxel by celltiter-glo assay; type: functional
A2780 [19] = assay: Synergistic antiproliferative activity against human A2780 cells assessed as combination index at ED50 measured after 72 hrs in presence of camptothecin by celltiter-glo assay; type: functional; method in brief: as §1
SK-BR-3 [20] = assay: Synergistic antiproliferative activity against human SK-BR-3 cells assessed as combination index at ED75 treated 24 hrs prior to lapatinib and measured after 72 hrs by celltiter-glo assay; type: functional; settings: time 96 hrs
HCC70 [21] = assay: Synergistic antiproliferative activity against human HCC70 cells assessed as combination index at ED75 measured after 72 hrs in presence of lapatinib by celltiter-glo assay; type: functional; method in brief: as §2

`Cl.NC1(c2ccc(-c3nc4ccn5c(=O)[nH]nc5c4cc3-c3ccccc3)cc2)CCC1` showed a CI50 (NCI-N87 [1]) of 0.18, a CI75 (BT-474 [2]) of 1.5 and a CI75 (A2780 [3]) of 0.43. For the same compound, the CI50 (NCI-H460) was 0.35, the CI50 (HCC70 [4]) was 0.9 and the inhibition [5] was “Active”. For the same compound, the CI90 (NCI-H1299 [6]) was 0.52, the CI50 (NCI-H1299 [7]) was 0.28 and the CI50 (MDA-MB-231) was 0.9. The inhibition [8] was “Active”, the CI50 (SK-BR-3 [9]) was 0.43 and the CI75 (ZR-75-1) was 0.2. For the same compound, the Activity (A2780 [10]) was “Dose-Dependent Effect”, the CI90 (BT-474 [11]) was 0.7 and the Activity (A2780 [12]) was “Dose-Dependent Effect”. The inhibition [13] was “Active”, the CI75 (NCI-N87 [14]) was 0.18 and the CI90 (MCF7) was 0.3. The Activity [15] was “Non-Toxic”, the Activity [16] was 8% and the CI90 (HCC70 [17]) was 0.18. It also gave a CI90 (SK-BR-3 [18]) of 0.8, a CI50 (A2780 [19]) of 0.56 and a CI75 (SK-BR-3 [20]) of 0.18. It also gave a CI75 (HCC70 [21]) of 0.28.
